# The source made the active and inactive calls. No cut-off for these calls is given here.
# How the values were obtained:
# MCF7 = experiment: Cytotoxicity against human MCF7 cells by MTT assay; assay type: functional, cell-based
# Method in brief: (§1)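 MTT colorimetric assay on human cancer cell lines (leukemia HL-60, lung A549, colon HCT-116, breast MCF-7) obtained from the Korea Cell Line Bank; values reported as IC50.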
# A549 = experiment: Cytotoxicity against human A549 cells by MTT assay; assay type: functional, cell-based; method in brief: as §1
# HCT-116 = experiment: Cytotoxicity against human HCT116 cells by MTT assay; assay type: functional, cell-based; method in brief: as §1
# HL-60 = experiment: Cytotoxicity against human HL60 cells by MTT assay; assay type: functional, cell-based; method in brief: as §1
# HepG2 [1] = experiment: Inhibition of NF-kappaB-induced iNOS mRNA expression in TNF-alpha-stimulated human HepG2 cells at 1 to 9 uM pretreated for 1 hr by RT-PCR; assay type: cell-based
# Method in brief: (§2)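 Hep-G2 cells pretreated with or without compound for 1 h, then exposed to 10 ng/mL TNFα for 6 h. Total mRNA isolated from cell pellets. COX-2 and iNOS transcripts quantified by RT-PCR, with primer specificity checked by gel electrophoresis and melting-curve analysis.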
# HepG2 [2] = experiment: Cytotoxicity against human HepG2 cells at 0.1 to 10 uM; assay type: cell-based; details: hepg2, 10 µM
# Method in brief: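 Hep-G2 viability measured by MTT assay at the concentrations used in the NF-κB reporter and mRNA experiments.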
# [3] = Inhibition of TNF-alpha-induced NF-kappaB transcriptional activity in human HepG2 cells pretreated for 1 hr by luciferase reporter gene assay; assay type: cell-based
# Method in brief: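 Hep-G2 cells seeded at 2 × 10^5 per well, grown 24 h, then transfected (Lipofectamine LTX) with a firefly luciferase reporter under a minimal CMV promoter with tandem NF-κB response elements. Cells pretreated 1 h with vehicle (DMSO) or compound (0.1, 1, 10 µM), then 10 ng/mL TNFα for 1 h. Lysates read for luminescence. Unstimulated cells as negative control, PDTC 10 µM as positive control. Mean ± SD, n = 6; IC50 derived.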
# HepG2 [4] = experiment: Inhibition of NF-kappaB-induced COX2 mRNA expression in TNF-alpha-stimulated human HepG2 cells at 1 to 9 uM pretreated for 1 hr by RT-PCR; assay type: cell-based; method in brief: as §2
Compound,Activity (MCF7),Activity (A549),Activity (HCT-116),Activity (HL-60),IC50 (MCF7),IC50 (A549),IC50 (HCT-116),IC50 (HL-60),inhibition (HepG2 [1]),Activity (HepG2 [2]),IC50 [3],inhibition (HepG2 [4])
C/C1=C/[C@]2(O)OC[C@@]3(C)O[C@]32CC[C@](C)(O)/C=C/C[C@@](C)(O)[C@@H](O)CC1,inactive,inactive,inactive,inactive,,,,,,,,
C/C1=C\[C@]2(O)OC[C@@]3(C)O[C@]32CC[C@](C)(O)/C=C/C[C@@]2(C)O[C@H]2CC1,inactive,inactive,inactive,inactive,,,,,,,,
CC1=C2CC/C(C)=C/CC[C@@]3(C)O[C@H]3CC[C@](C)(O)/C=C/2OC1=O,inactive,inactive,inactive,inactive,,,,,,,,
COC(=O)/C1=C\C=C(\C(C)C)CCC2=CCC[C@](C)(OC2=O)[C@@H](OC(C)=O)CC1 [EMBLIDE],,,,,> 40 µM,> 40 µM,> 40 µM,38.8 µM,,,,
C/C1=C\[C@@H]2O[C@@H](O)[C@@]3(C)O[C@@]23CC/C(C)=C/CC[C@@]2(C)O[C@H]2CC1 [LAEVIGATOL A],inactive,inactive,inactive,inactive,,,,,Dose-dependent effect,Non-toxic,9.4 µM,Dose-dependent effect
C=C1CO[C@H]2/C=C(\C)CC[C@@H]3O[C@]3(C)CC/C=C(\C)CC[C@@]12O [LAEVIGATOL B],inactive,inactive,inactive,inactive,,,,,Dose-dependent effect,Non-toxic,9.7 µM,Dose-dependent effect
COC(=O)[C@@]12CC(=O)[C@@H](C(C)C)CC(=O)[C@@H](C)CCC[C@@H](C)CC(=O)[C@@H]1CC(C)=C1[C@@H]3C[C@@](C)(O)[C@H](CC[C@@H](C)C(=O)CC/C(C)=C/[C@H]12)O3 [METHYL TORTUOATE B],,,,,> 40 µM,24.4 µM,19.7 µM,25.8 µM,Dose-dependent effect,Non-toxic,6.7 µM,Dose-dependent effect
O=C1c2c(O)ccc(O)c2C(=O)c2c(NCCNCCO)ccc(NCCNCCO)c21 [MITOXANTRONE],,,,,,,7.2 µM,7.9 µM,,,,
COC(=O)[C@]12CC(=O)[C@H](C(C)C)CC(=O)[C@H](C)CCC[C@H](C)CC(=O)[C@H]1CC(C)=C1C[C@H](OC(C)=O)[C@](C)(O)[C@H]3CC[C@@](C)(O)[C@H](CC/C(C)=C/[C@@H]12)O3 [NYALOLIDE],,,,,35.5 µM,28.7 µM,17.5 µM,28.1 µM,,,,
CC1=C2CC/C(C)=C/CC[C@]3(C)O[C@H]3CC/C(C)=C/[C@@H]2OC1=O [SARCOPHINE],,,,,> 40 µM,> 40 µM,> 40 µM,34.7 µM,,,,
COC(=O)[C@@]12CC(=O)[C@@H](C(C)C)CC(=O)[C@@H](C)CCC[C@@H](C)CC(=O)C1CC(C)=C1C2/C=C(\C)CCC2OC(CC[C@]2(C)OC(C)=O)[C@](C)(O)C[C@H]1O (stereo partly drawn) [XIMAOLIDE F],,,,,> 40 µM,28.4 µM,16.4 µM,9 µM,Dose-dependent effect,Non-toxic,6.9 µM,Dose-dependent effect

# — ChEMBL document CHEMBL1765038, “Cytotoxic and anti-inflammatory cembranoids from the Vietnamese soft coral Lobophytum laevigatum” (Bioorg Med Chem, 2011)
